Measured values reported in ChEMBL document CHEMBL3351895, “Cytotoxicity of synthesized 1,4-naphthoquinone analogues on selected human cancer cell lines” (Bioorg Med Chem, 2014).
pIC50: −log10 of the molar value.

Key:
HeLa = test: Cytotoxicity against human HeLa cells assessed as cell survival after 48 hrs by XTT assay
MCF7 = test: Cytotoxicity against human MCF7 cells assessed as cell survival after 48 hrs by XTT assay; conditions: MCF7, 48 h
DU-145 = test: Cytotoxicity against human DU145 cells assessed as cell survival after 48 hrs by XTT assay; conditions: DU-145, 48 h
[1] = Cytotoxicity against human SNO cells assessed as cell survival after 48 hrs by XTT assay
U-937 [2] = test: Induction of apoptosis in human U937 cells assessed as necrotic cells at 2 ug/ml after 48 hrs by annexin V-FITC/propidium iodide staining-based flow cytometry (reference value: 1.4%); assay type: functional
U-937 [3] = test: Induction of apoptosis in human U937 cells assessed as early apoptotic cells at 2 ug/ml after 24 hrs by annexin V-FITC/propidium iodide staining-based flow cytometry (reference value: 6.3%); assay type: functional
U-937 [4] = test: Induction of apoptosis in human U937 cells assessed as viable cells at 2 ug/ml after 24 hrs by annexin V-FITC/propidium iodide staining-based flow cytometry (reference value: 66%); assay type: functional; conditions: U-937, 24 h, read-out: Activity
U-937 [5] = test: Induction of apoptosis in human U937 cells assessed as late apoptotic cells at 2 ug/ml after 48 hrs by annexin V-FITC/propidium iodide staining-based flow cytometry (reference value: 11.7%); assay type: functional
U-937 [6] = test: Induction of apoptosis in human U937 cells assessed as necrotic cells at 2 ug/ml after 24 hrs by annexin V-FITC/propidium iodide staining-based flow cytometry (reference value: 24.7%); assay type: functional
[7] = Cell cycle arrest in human U937 cells assessed as accumulation at S phase at 2 ug/ml after 24 hrs by propidium iodide staining-based flow cytometric analysis (reference value: 30.7%); assay type: functional; conditions: U-937
Outline: (§1)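 U937 cells in complete RPMI 1640 (10% FBS, 25 mM HEPES, 2 mM glutamine) seeded at 2 × 10^6 cells/ml in flasks, recovered 24 h, then treated with compounds in DMSO (2 µg/ml). Cisplatin (10 µM) served as positive control and DMSO as negative control. Cells were harvested at 24 or 48 h and stained with propidium iodide. Phase percentages were gated on singlet cells by flow cytometry. Three independent experiments.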

[8] = Cell cycle arrest in human U937 cells assessed as accumulation at G0/G1 phase at 2 ug/ml after 24 hrs by propidium iodide staining-based flow cytometric analysis (reference value: 41.7%); assay type: functional; conditions: U-937
Outline: as §1

[9] = Cell cycle arrest in human U937 cells assessed as accumulation at S phase at 2 ug/ml after 48 hrs by propidium iodide staining-based flow cytometric analysis (reference value: 25.7%); assay type: functional; conditions: U-937
Outline: as §1

U-937 [10] = test: Induction of apoptosis in human U937 cells assessed as late apoptotic cells at 2 ug/ml after 24 hrs by annexin V-FITC/propidium iodide staining-based flow cytometry (reference value: 3%); assay type: functional
[11] = Cell cycle arrest in human U937 cells assessed as accumulation at G0/G1 phase at 2 ug/ml after 48 hrs by propidium iodide staining-based flow cytometric analysis (reference value: 54.6%); assay type: functional; conditions: U-937
Outline: as §1

U-937 [12] = test: Induction of apoptosis in human U937 cells assessed as viable cells at 2 ug/ml after 48 hrs by annexin V-FITC/propidium iodide staining-based flow cytometry (reference value: 81.3%); assay type: functional; conditions: U-937, 48 h, read-out: Activity
[13] = Cell cycle arrest in human U937 cells assessed as accumulation at subG1 phase at 2 ug/ml after 24 hrs by propidium iodide staining-based flow cytometric analysis (reference value: 15.1%); assay type: functional; conditions: U-937
Outline: as §1

[14] = Cell cycle arrest in human U937 cells assessed as accumulation at G2/M phase at 2 ug/ml after 24 hrs by propidium iodide staining-based flow cytometric analysis (reference value: 12.5%); assay type: functional; conditions: U-937
Outline: as §1

[15] = Cell cycle arrest in human U937 cells assessed as accumulation at G2/M phase at 2 ug/ml after 48 hrs by propidium iodide staining-based flow cytometric analysis (reference value: 16.6%); assay type: functional; conditions: U-937
Outline: as §1

U-937 [16] = test: Induction of apoptosis in human U937 cells assessed as caspase 3/7 activation at 2 ug/ml after 24 hrs by fluorescence reader relative to control; assay type: functional
Outline: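 U937 cells (2 × 10^6/ml, 24 h recovery) were exposed for 24 h to compounds in DMSO (2 µg/ml), with cisplatin 10 µM and DMSO controls. Cells were pelleted and resuspended in RPMI, at least 2 × 10^5 cells per well. (DEVD)2 substrate was added and cells incubated 2 h at 37 °C, 5% CO2, resuspended every 20 min. Fluorescence was read at 544/590 and 544/620 nm.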

[17] = Cell cycle arrest in human U937 cells assessed as accumulation at subG1 phase at 2 ug/ml after 48 hrs by propidium iodide staining-based flow cytometric analysis (reference value: 1.1%); assay type: functional; conditions: U-937
Outline: as §1

U-937 [18] = test: Induction of apoptosis in human U937 cells assessed as early apoptotic cells at 2 ug/ml after 48 hrs by annexin V-FITC/propidium iodide staining-based flow cytometry (reference value: 5.7%); assay type: functional
PBMC = test: Cytotoxicity against human PBMC assessed as cell survival after 24 hrs by fluorescence assay
U-937 [19] = test: Cytotoxicity against human U937 cells assessed as cell survival after 24 hrs by XTT assay; assay type: functional, cell-based

| SMILES | pIC50 (HeLa) | pIC50 (MCF7) | pIC50 (DU-145) | pIC50 [1] | Activity [7] [%] | Activity [8] [%] | Activity [9] [%] | Activity [11] [%] | Activity [13] [%] | Activity [14] [%] | Activity [15] [%] | Activity [17] [%] | other results |
| --- | --- | --- | --- | --- | --- | --- | --- | --- | --- | --- | --- | --- | --- |
| CCOc1cc(C)c(Cl)c2c1C(=O)C=CC2=O | 4.72 | 4.40 | 4.60 | 4.35 |  |  |  |  |  |  |  |  |  |
| CC(=O)Oc1cc(C)cc2c1C(=O)C=CC2=O | 4.76 | 4.83 | 4.62 | 4.55 |  |  |  |  |  |  |  |  |  |
| CC(=O)Oc1cc(OC(C)=O)c2c(OC(C)=O)cc(C)c(Cl)c2c1OC(C)=O | 4.28 | 4.29 | 4.22 | 4.24 |  |  |  |  |  |  |  |  |  |
| CCOc1cc(C)cc2c1C(=O)C=CC2=O | 4.53 | 4.63 | 4.82 | 4.60 |  |  |  |  |  |  |  |  |  |
| Cc1ccc2c(c1O)C(=O)C=CC2=O | 4.79 | 4.82 | 4.81 | 4.72 | 14.2 | 43 | 14.6 | 62.9 | 33.8 | 8.6 | 7 | 15 | Activity (U-937 [2]): 30.3%; Activity (U-937 [3]): 24.8%; viability at 2 µg/mL (U-937 [4]): 15.5%; Activity (U-937 [5]): 43.2%; Activity (U-937 [6]): 28.3%; Activity (U-937 [10]): 31.4%; viability at 2 µg/mL (U-937 [12]): 20.1%; Activity (U-937 [16]): -5.14%; Activity (U-937 [18]): 6.4% |
| CCOc1c(C)cc(Cl)c2c1C(=O)C=CC2=O | 4.48 | 4.49 | 4.58 | 4.43 |  |  |  |  |  |  |  |  |  |
| COc1cc(C)c(Cl)c2c1C(=O)C=CC2=O | 4.72 | 4.69 | 4.58 | 4.61 |  |  |  |  |  |  |  |  |  |
| Cc1cc(O)c2c(c1)C(=O)C(O)=CC2=O | 5.28 | 4.84 | 5.17 | 4.63 | 27.3 | 53.4 | 16.1 | 65.1 | 3 | 15.5 | 7.3 | 10.6 | pIC50 (PBMC): 4.27; Activity (U-937 [16]): 7.39% |
| Cc1cc(O)c2c(c1)C(=O)C=CC2=O [RAMENTACEONE] | 4.18 | 4.57 | 4.92 | 4.09 |  |  |  |  |  |  |  |  | pIC50 (PBMC): 4.74 |
| CC(=O)Oc1cc(OC(C)=O)c2c(OC(C)=O)cc(C)cc2c1OC(C)=O | 4.65 | 4.09 | 4.19 | 4.60 |  |  |  |  |  |  |  |  |  |
| COc1c(C)cc(Cl)c2c1C(=O)C=CC2=O | 4.38 | 4.79 | 4.44 | 4.35 |  |  |  |  |  |  |  |  |  |
| Cc1cc(Cl)c2c(c1O)C(=O)C=CC2=O | 5.00 | 5.00 | 5.03 | 5.03 | 11.4 | 65.6 | 14.1 | 62.2 | 18.1 | 4.5 | 5.3 | 17.9 | Activity (U-937 [2]): 60.1%; Activity (U-937 [3]): 17.1%; viability at 2 µg/mL (U-937 [4]): 5%; Activity (U-937 [5]): 36.1%; Activity (U-937 [6]): 49.6%; Activity (U-937 [19]): Not toxic; Activity (U-937 [10]): 28.3%; viability at 2 µg/mL (U-937 [12]): 1.9%; Activity (U-937 [18]): 1.9% |
| COc1cccc2c1C(=O)c1c(O)c3c(c(O)c1C2=O)C[C@@](O)(C(=O)CO)C[C@@H]3O[C@H]1C[C@H](N)[C@H](O)[C@H](C)O1 [DOXORUBICIN] |  |  | 8.00 | 8.00 |  |  |  |  |  |  |  |  |  |
| CC(=O)Oc1c(C)cc(Cl)c2c1C(=O)C=CC2=O | 4.66 | 4.73 | 4.90 | 4.54 |  |  |  |  |  |  |  |  |  |
| Cc1cc(O)c2c(c1F)C(=O)C=CC2=O | 4.99 | 4.69 | 4.81 | 4.72 | 17.4 | 69.2 | 15.9 | 64.8 | 8.2 | 4.7 | 6.9 | 11.8 | Activity (U-937 [2]): 53.9%; Activity (U-937 [3]): 10.2%; viability at 2 µg/mL (U-937 [4]): 4.5%; Activity (U-937 [5]): 42.6%; Activity (U-937 [6]): 61.1%; Activity (U-937 [19]): Not toxic; Activity (U-937 [10]): 34.2%; viability at 2 µg/mL (U-937 [12]): 1.6%; pIC50 (PBMC): 3.72; Activity (U-937 [16]): -5.21%; Activity (U-937 [18]): 1% |
| Cc1cc(O)c2c(c1Br)C(=O)C=CC2=O | 4.95 | 4.81 | 4.33 | 4.83 | 16.8 | 63.3 | 28.8 | 53 | 14.8 | 4.6 | 17.7 | 13 | Activity (U-937 [2]): 53.8%; Activity (U-937 [3]): 10%; viability at 2 µg/mL (U-937 [4]): 15.9%; Activity (U-937 [5]): 39%; Activity (U-937 [6]): 67.1%; Activity (U-937 [19]): Not toxic; Activity (U-937 [10]): 7%; viability at 2 µg/mL (U-937 [12]): 3.8%; Activity (U-937 [18]): 3.4% |
| Cc1cc(O)c2c(c1Cl)C(=O)C=CC2=O | 4.87 | 4.80 | 4.53 | 4.76 | 16.2 | 60.9 | 10.5 | 30.2 | 17.1 | 5.4 | 5.4 | 53.5 | Activity (U-937 [19]): Not toxic |
| CC(=O)Oc1cc(OC(C)=O)c2c(OC(C)=O)c(C)cc(Cl)c2c1OC(C)=O | 4.55 | 4.24 | 4.09 | 4.27 |  |  |  |  |  |  |  |  |  |
| CC(=O)Oc1cc(C)c(Cl)c2c1C(=O)C=CC2=O | 4.58 | 4.42 | 4.59 | 4.54 |  |  |  |  |  |  |  |  |  |
| COc1cc(C)cc2c1C(=O)C=CC2=O | 4.68 | 4.82 | 4.51 | 4.65 |  |  |  |  |  |  |  |  |  |
